High-throughput results: PubChem, Sanford-Burnham Center for Chemical Genomics
Most compounds without a hit are left out; they make up all but 0.64% or so of the library.
TNAP inh hi DEA = human TNAP enzyme inhibitors, primary screen, biochemical, luminescent, high phosphate acceptor level, uHTS; purified TNAP, CDP-star luminescence, 1 M DEA; actives 0.03% (n = 200,000); Alkaline phosphatase, tissue-nonspecific isozyme (Homo sapiens), P05186; inhibition, % at 20 µM;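 active means over 50% inhibition of tissue-nonspecific alkaline phosphatase at 20 µM in the single-dose screen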
TNAP act hi DEA = TNAP activators at high phosphate acceptor level, primary screen, biochemical, luminescence, uHTS; Alkaline phosphatase, tissue-nonspecific isozyme (Homo sapiens), P05186; purified TNAP, CDP-star luminescence, 1 M DEA, 30 min; hits give high values; 0 = EDTA background, 1 = DMSO-only activity; activation factor at 20 µM; 200,000 tested, under 10 active; AID 1136, 2008;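 active means activation factor at least 2 at 20 µM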
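Dosing: 20 µM single point. System: human TNAP. Amount: TNAP 1/800 final. Incubation: 30 min, room temperature. Read-out: TNAP activation factor scaled between EDTA and DMSO control wells. Signal: luminescence from CDP-star hydrolysis. Medium: 1 M DEA, pH 9.8, Mg2+, Zn2+. Control set: EDTA negative control, DMSO positive control.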
PMI act = activators of human PMI, primary screen, biochemical, fluorescence intensity, near-Km mannose 6-phosphate; Mannose-6-phosphate isomerase (Homo sapiens), P34949; purified human PMI, coupled resazurin fluorescence, 20 min; hits give high values; 1 = vehicle control, 0 substrate-free wells; activation factor at 20 µM; actives 0.005% (n = 190,000); AID 1214, 2008;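 active means activation factor of 2 or more at 20 µM, relative to plate controls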
Target sequence (P34949 whole entry, looked up): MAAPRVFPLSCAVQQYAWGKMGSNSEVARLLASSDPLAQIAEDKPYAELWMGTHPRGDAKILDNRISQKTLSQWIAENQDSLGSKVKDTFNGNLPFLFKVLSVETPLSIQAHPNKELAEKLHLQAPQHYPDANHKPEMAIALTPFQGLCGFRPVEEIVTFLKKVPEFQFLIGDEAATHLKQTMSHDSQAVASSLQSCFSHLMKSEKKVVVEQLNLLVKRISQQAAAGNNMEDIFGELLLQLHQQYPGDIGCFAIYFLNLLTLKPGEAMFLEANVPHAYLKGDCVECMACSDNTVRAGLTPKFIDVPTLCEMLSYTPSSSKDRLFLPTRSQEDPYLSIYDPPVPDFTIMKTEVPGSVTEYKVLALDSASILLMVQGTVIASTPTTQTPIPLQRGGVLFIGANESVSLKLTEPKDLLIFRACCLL
PMI act hi M6P = human PMI activators, high substrate, primary screen, biochemical, fluorescence intensity, near-saturating mannose 6-phosphate | coupled PMI enzyme assay, resazurin fluorescence, 20 min; hits give high values; 1 = untreated enzyme, 0 = substrate-free blank | activation factor at 20 µM | actives 0.34% (n = 190,000) | AID 1216, 2008;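 active means activation factor of 2 or more at 20 µM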
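Test system: Human PMI in coupled enzyme assay | Input: 15 ng/mL PMI | Medium: HEPES-buffered pH 7.4 with magnesium and detergent | Compound: One concentration, 20 µM, in 1% DMSO | Incubation: Enzyme reaction with compound 20 min at room temperature | Detection: Diaphorase-driven resazurin-to-resorufin fluorescence, excitation 544, emission 590 nm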
TNAP inh noacc = human TNAP enzyme inhibitors, primary screen, biochemical, luminescent, no phosphate acceptor, uHTS. AID 1012, 2008. actives 0.26% (n = 200,000). Alkaline phosphatase, tissue-nonspecific isozyme (Homo sapiens), P05186. inhibition, % at 20 µM. purified TNAP, CDP-star luminescence, 30 min;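 active means tissue-nonspecific alkaline phosphatase inhibition above about 50% at 20 µM in the single-dose screen, limit read from the data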
Large screens that a line does not name were inactive.

CN1CCN(Cc2cn[nH]c2-c2ccc(F)cc2F)[C@@H](c2ccccc2)C1	none
c1ccc(-c2cn3nc(-c4ccccc4)cnc3n2)cc1	PMI act hi M6P 2.6
CCN=C1NN=C(c2cc(C)n(CCc3ccccc3)c2C)CS1	PMI act hi M6P 2.2
COc1ccc(C(=O)c2c(C(F)(F)F)oc3c2C(=O)c2ccccc2C3=O)cc1	PMI act hi M6P 2
CCn1ccc2cc(OC)ccc2c1=S	PMI act hi M6P 2
COc1cccc(C(=O)N2CCN(Cc3ccccc3C(F)(F)F)CC2)c1	none
COc1ccc(C(=O)N2CCN(Cc3cn[nH]c3-c3ccc(OC)cc3F)CC2)cc1	TNAP inh noacc 82
O=C(CSc1nccc(=O)[nH]1)N1CCN(c2ccccc2)CC1	none
Cc1nn2c(nc1=O)NNC2(C)C(C)(C)C (configuration not stated)	none
CCCC1=C([O-])C2N=CC=CC2=[N+](c2ccccn2)C1=O (configuration not stated)	none
COc1ccc(-c2nc(SCc3ccccc3)n(S(C)(=O)=O)n2)cc1	TNAP inh noacc 62
O=C(O)C/C=C(\NC(=O)OCc1ccccc1)C(=O)OCc1ccccc1	PMI act hi M6P 2.6
CCC(C)NC(=O)CSc1nnc(-c2cc(-c3cccs3)nc3ccccc23)o1 (configuration not stated)	none
CCOc1cc(/C=C2/SC(=S)N(CC3CCCO3)C2=O)ccc1O (configuration not stated)	TNAP inh hi DEA 52
COc1ccc(-c2[nH]ncc2CN2C[C@@H]3CCC[C@H]2C3)c(F)c1	TNAP inh noacc 76
Cc1nonc1N1CCN(Cc2cn[nH]c2-c2ccc(F)cc2F)CC1	TNAP inh noacc 60
Cc1nc(CC(=O)c2ccc(O)cc2O)cs1	none
Cn1c(=S)ccc2ccccc21	PMI act hi M6P 2.3
COc1ccc(-c2nc(SC)n(S(=O)(=O)c3ccccc3)n2)cc1	none
COc1ccc(-n2cc(-c3ccccc3)[nH]c2=S)cc1	none
Oc1ccc(-c2nc3ccc4ccccc4c3c3c2CCC3)cc1O	TNAP inh noacc 50
O=Cc1c(Cl)[nH]c(=O)n1-c1ccccc1	none
O=C(O)c1cccc(N/N=C/c2sc(N3CCOCC3)nc2-c2ccccc2)c1	PMI act hi M6P 2.5
Cc1ccc(C(=O)c2c(C)oc3c2C(=O)C(=O)c2ccccc2-3)cc1	none
O=C(CSc1n[nH]c(-c2ccc(Cl)cc2Cl)n1)Nc1ccccn1	TNAP inh noacc 93
Cc1c(N/N=C(\C#N)C(=O)c2ccccc2)c(=O)n(-c2ccccc2)n1C	PMI act hi M6P 2.1
O=C(CN1CCN(CC(=O)c2ccc(F)cc2)CC1)Nc1ccccc1Cl	PMI act hi M6P 2.2
COc1ccc2nc(-n3c(O)c(C4=c5ccccc5=NC4=O)[nH]c3=S)sc2c1	TNAP inh hi DEA 88
COc1ccc(OC)c(C(=O)CSc2nc3ncccc3[nH]2)c1	TNAP inh noacc 63
O=C(CSc1nc2ncccc2[nH]1)c1cccc([N+](=O)[O-])c1	none
O=c1c2ccccc2c(=O)n(Cc2ccccc2)n1Cc1ccccc1	none
CC/C(=N/Nc1ccc(Cl)cc1)c1cnnc(SC)n1	PMI act hi M6P 2.5
Cc1cc(C)c2c(-n3cccc3)n[nH]c2n1	TNAP inh noacc 68
C/C(=N\Nc1ccc(Cl)c(Cl)c1)c1ccc(-n2ccnc2)cc1	PMI act hi M6P 2.6
CC(/C=N/Nc1ncc(C)c(=O)[nH]1)=C\c1ccccc1	none
CC/C(=N/Nc1ccccc1Cl)c1cnnc(-c2ccccc2)n1	PMI act hi M6P 2.1
O=C(NNc1cc(N2CCOCC2)nc(N2CCOCC2)n1)c1ccc(Cl)cc1Cl	none
COc1ccc(N/N=C(/C)c2cnnc(-c3ccccc3)n2)cc1	PMI act hi M6P 2.4
CCCCCNC(=O)c1ccc2c(=O)n(CCCN3CCCC3=O)c(=S)[nH]c2c1	none
Cn1c(=S)n(C)c2ccccc21	none
O=C(c1cccnc1)n1nc(-c2ccco2)nc1NCc1cccs1	TNAP inh noacc 63
O=C(Cc1ccccc1)N/N=C/c1ccc2c(c1)OCO2	none
CNc1c(C(=O)O)ccc2c1C(=O)c1ccccc1C2=O	none
COc1ccc(-c2csc(NC(=O)c3ccoc3C)n2)cc1	none
CCCSc1nc2cc(C)c(C)cc2n1CC(C)O (configuration not stated)	PMI act hi M6P 2.3
Cc1ccc(OCC(=O)NN=C2c3ccccc3-c3ccccc32)cc1	none
COc1cccc(C(=O)N2CCN(Cc3cn[nH]c3-c3ccc(F)cc3F)CC2)c1	TNAP inh noacc 65
COc1ccc(NC(=O)CSc2nc3ncccc3[nH]2)cc1OC	none
O=C(Cc1n[nH]c(=O)[nH]c1=O)N/N=C/c1cccc(O)c1	none
CC/C(=N/Nc1cccc(C)c1)c1cnnc(SC)n1	PMI act hi M6P 2.3
CCc1cc(/C(Cc2ccccn2)=N\Nc2ccccc2)c(O)cc1O	PMI act hi M6P 2.1
O=C(NC(=S)NCCOCc1ccc(Cl)cc1)c1cccnc1	none
Cc1cc(=S)cc(C)n1CCO	PMI act hi M6P 2.4
CSc1sc2ccccc2[n+]1CCCS(=O)(=O)[O-]	PMI act hi M6P 2
CN(C)S(=O)(=O)c1cccc(NC(=S)NN=C(Cc2ccccc2)Cc2ccccc2)c1	none
Cc1ccc(N=C2NC(=O)C(CC(=O)O)S2)cc1 (configuration not stated)	TNAP inh noacc 64
COc1ccccc1N/N=C/c1c(CO)cnc(C)c1O	PMI act hi M6P 2.1
COc1ccc(-c2cc(C(=O)O)nc3ccc4ccccc4c23)cc1OC	none
COc1ccc(C(=O)N/N=C/c2c(CO)cnc(C)c2O)cc1	none
O=C(c1ccco1)N1CCN(Cc2cn[nH]c2-c2ccc(F)cc2F)CC1	TNAP inh noacc 78
CCC(C)(C)C1CCC(=NNC(=S)Nc2ccccc2)CC1 (configuration not stated)	PMI act hi M6P 2.3
C/C(=N\NC(=O)c1ccccc1)c1ccc(-n2ccnc2)cc1	none
CCCCNC(=S)Nc1cccc2cnccc12	none
CCOC(=O)C(Cc1ccc(Cl)cc1Cl)c1ccno1 (configuration not stated)	none
Cc1ccccc1N/N=C/c1ccc(C#N)cc1	PMI act hi M6P 2.4
CCOc1ccc(/C=C/C(=O)c2cc(Br)ccc(=O)c2O)cc1	PMI act hi M6P 2
CSc1nncc(/C(C)=N\Nc2ccccc2C)n1	PMI act hi M6P 2.2
COc1ccccc1Nc1nc(-c2c(C)[nH]c3ccccc23)cs1	PMI act hi M6P 2
O=C(O)c1cccc(Cn2c(Cl)c(/C=N/Nc3ccccc3)sc2=O)c1	PMI act hi M6P 2.5
